Article PMC6880868 (Cancer cell, 2019)

Assays:
[1] = system: MOLM-16 and SU-DHL-1 cell lines; assay: Cell cycle analysis by flow cytometry; format: cell-based, human; details: 1 μM, 48 hr
How it was run: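 After treatment, cells were washed twice in cold PBS and fixed overnight in 50% ethanol. They were stained 1 hr at 4°C with PI (50 μg/ml) plus DNase-free RNase A (0.2 μg/ml), then analysed by flow cytometry.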

STAT3 target genes [2] = assay: qRT-PCR of STAT3 target genes in MOLM-16 cells; format: cell-based, human; details: MOLM-16, 1 μM, 8 hr
[3] = Pharmacokinetics in tumor-bearing mice; format: in vivo, NOD/SCID female mice; details: single i.v. dose 25 mg/kg; 1, 3 and 6 hr
How it was run: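 In NOD/SCID female mice with subcutaneous MOLM-16 xenografts, mice were dosed i.v. Blood and tissues were collected at the indicated times, and drug levels were measured by a pharmacokinetics core.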

STAT5A = STAT5A (Homo sapiens, UniProt P42229); assay: Bio-Layer Interferometry binding, STAT5A
How it was run: (§1)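 Purified recombinant human STAT proteins were biotinylated, then direct binding of the test compound was measured by Bio-Layer Interferometry to give Kd.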

MOLM-16 cells = assay: RNA-seq analysis, MOLM-16; format: cell-based, human
STAT2 = STAT2 (Homo sapiens, UniProt P52630); assay: Bio-Layer Interferometry binding, STAT2
How it was run: as §1

SUP-M2 tumor = assay: SUP-M2 xenograft efficacy; format: in vivo, mice
How it was run: (§2)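 NOD/SCID female mice were injected subcutaneously in 5 mg/ml Matrigel with MOLM-16 (3 × 10^6), SU-DHL-1 (1 × 10^7) or SUP-M2 (1 × 10^7) cells. At about 150 mm3, mice were size-matched and randomised. Test compound or vehicle (10% PEG400 + 90% PBS) was given on the indicated schedules. Tumours were measured 2–3 times weekly, with volume = length×width²/2. TGI was calculated from group medians.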

[4] = system: STAT proteins in MOLM-16 and SU-DHL-1 tumors; assay: Multiplexed quantitative proteomics in xenograft tumors; format: in vivo, mice; details: 25 mg/kg i.v., 6 hr
[5] = system: transcriptional activity of STAT3; assay: STAT3-luciferase reporter assay; format: cell-based, human; details: Homo sapiens, MOLM16, 24 h, read-out: IC50, transcriptional activity of STAT3
[6] = system: DNA binding activities of STAT1, STAT5A or STAT5B; assay: STAT1, STAT5A, STAT5B DNA binding activity assay; format: cell-based, human; details: MOLM-16
How it was run: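 Nuclear extraction: cells were swelled 15 min on ice in hypotonic HEPES pH 7.9/10 mM KCl buffer with DTT and phosphatase/protease inhibitors. NP-40 was added (0.5% final), and nuclei were extracted 15 min at 4°C in 0.4 M NaCl HEPES buffer, then cleared at 5,000 × g. ELISA: 5 μg extract was bound 1 hr at room temperature in TransAM STAT ELISA wells. Wells then received STAT antibody (1:1000, 1 hr), HRP secondary (1 hr) and colour development.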

[7] = system: leukemia and lymphoma cell lines; assay: 4-day CellTiter Glo cell viability assay, leukemia and lymphoma cell line panel; format: cell-based, human
STAT3 = STAT3 (Homo sapiens, UniProt P40763); assay: STAT3 protein degradation in human cells; format: cell-based
How it was run: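 Treated cells were lysed in cell lysis buffer, resolved by SDS-PAGE, transferred to PVDF and probed by immunoblotting.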

[8] = biological target: monomeric and dimeric STAT3 protein (Homo sapiens, UniProt P40763); assay: Native electrophoresis and immunoblotting of STAT3 monomer/dimer; format: cell-based; details: MOLM-16, 1 μM, within 5 hr
SU-DHL-1 = assay: RNA-seq analysis, SU-DHL-1; format: cell-based, human; details: SU-DHL-1, 24 hr
MOLM-16 tumors = assay: MOLM-16 xenograft efficacy; format: in vivo, NOD/SCID female mice
How it was run: as §2

[9] = system: mitochondrial STAT3; complex I and II; assay: Mitochondrial STAT3 and OXPHOS complex I/II enzyme activity; format: cell-based; details: 24 hours
STAT3 target genes [10] = assay: qRT-PCR of STAT3 target genes in MOLM-16 tumors; format: in vivo, SCID mice; details: single dose 25 mg/kg i.v.
How it was run: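 SCID mice with MOLM-16 tumours received vehicle or test compound i.v. Total RNA was isolated from tumour lysates and STAT3 target genes were quantified by qRT-PCR.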

MOLM-16 = assay: 4-day CellTiter Glo cell viability assay, MOLM-16; format: cell-based; details: Homo sapiens, MOLM16, 96 h, read-out: IC50, growth inhibition
[11] = system: ~5500 proteins quantified in each cell line; assay: Multiplexed quantitative proteomics in cell lines; format: cell-based, human; details: 10 μM, 2.5 hr, three cell lines, p≤0.05
How it was run: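 Cells were exposed to test compound, then analysed by multiplexed quantitative proteomics. Significance was assessed by Student's t-test.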

[12] = 100 mg/kg weekly or 50 mg/kg twice weekly for 4 weeks

Chain of STAT3 (P40763 whole entry): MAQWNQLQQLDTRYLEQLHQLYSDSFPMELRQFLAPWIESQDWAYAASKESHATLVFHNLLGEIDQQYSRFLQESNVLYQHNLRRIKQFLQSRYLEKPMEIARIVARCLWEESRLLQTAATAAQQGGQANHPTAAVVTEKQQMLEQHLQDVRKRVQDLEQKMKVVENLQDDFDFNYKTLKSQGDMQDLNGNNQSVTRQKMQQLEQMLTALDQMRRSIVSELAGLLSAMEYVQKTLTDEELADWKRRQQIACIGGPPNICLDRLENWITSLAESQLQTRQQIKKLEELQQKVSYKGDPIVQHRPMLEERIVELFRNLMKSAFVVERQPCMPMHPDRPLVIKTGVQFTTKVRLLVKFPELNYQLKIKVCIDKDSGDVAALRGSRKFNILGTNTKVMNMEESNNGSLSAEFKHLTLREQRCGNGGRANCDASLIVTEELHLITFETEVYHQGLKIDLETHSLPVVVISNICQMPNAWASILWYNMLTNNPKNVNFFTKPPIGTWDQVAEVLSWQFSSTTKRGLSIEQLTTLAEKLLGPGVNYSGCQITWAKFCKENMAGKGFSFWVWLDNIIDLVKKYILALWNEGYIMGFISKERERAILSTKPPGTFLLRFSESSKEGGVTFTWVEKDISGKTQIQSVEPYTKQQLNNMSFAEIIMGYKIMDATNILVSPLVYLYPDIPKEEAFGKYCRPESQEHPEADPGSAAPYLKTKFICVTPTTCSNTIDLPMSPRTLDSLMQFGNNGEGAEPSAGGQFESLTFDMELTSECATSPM
Chain of monomeric and dimeric STAT3 protein (P40763 whole entry): as above
Chain of STAT2 (P52630 138-702): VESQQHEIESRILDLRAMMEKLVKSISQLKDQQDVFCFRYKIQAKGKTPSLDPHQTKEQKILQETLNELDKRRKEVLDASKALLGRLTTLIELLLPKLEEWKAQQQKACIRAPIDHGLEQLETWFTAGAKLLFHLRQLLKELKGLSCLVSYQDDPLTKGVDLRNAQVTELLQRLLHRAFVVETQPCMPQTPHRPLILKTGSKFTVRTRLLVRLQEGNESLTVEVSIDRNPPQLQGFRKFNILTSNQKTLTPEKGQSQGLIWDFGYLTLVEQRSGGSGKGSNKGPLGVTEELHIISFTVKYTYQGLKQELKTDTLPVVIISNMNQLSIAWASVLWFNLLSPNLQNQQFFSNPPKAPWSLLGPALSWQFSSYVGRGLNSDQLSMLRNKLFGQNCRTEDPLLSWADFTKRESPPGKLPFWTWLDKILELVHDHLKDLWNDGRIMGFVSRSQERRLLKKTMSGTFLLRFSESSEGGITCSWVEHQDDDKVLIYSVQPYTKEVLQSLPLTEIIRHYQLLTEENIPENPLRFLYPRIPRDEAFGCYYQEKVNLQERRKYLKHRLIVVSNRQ
Chain of STAT5A (P42229 136-705): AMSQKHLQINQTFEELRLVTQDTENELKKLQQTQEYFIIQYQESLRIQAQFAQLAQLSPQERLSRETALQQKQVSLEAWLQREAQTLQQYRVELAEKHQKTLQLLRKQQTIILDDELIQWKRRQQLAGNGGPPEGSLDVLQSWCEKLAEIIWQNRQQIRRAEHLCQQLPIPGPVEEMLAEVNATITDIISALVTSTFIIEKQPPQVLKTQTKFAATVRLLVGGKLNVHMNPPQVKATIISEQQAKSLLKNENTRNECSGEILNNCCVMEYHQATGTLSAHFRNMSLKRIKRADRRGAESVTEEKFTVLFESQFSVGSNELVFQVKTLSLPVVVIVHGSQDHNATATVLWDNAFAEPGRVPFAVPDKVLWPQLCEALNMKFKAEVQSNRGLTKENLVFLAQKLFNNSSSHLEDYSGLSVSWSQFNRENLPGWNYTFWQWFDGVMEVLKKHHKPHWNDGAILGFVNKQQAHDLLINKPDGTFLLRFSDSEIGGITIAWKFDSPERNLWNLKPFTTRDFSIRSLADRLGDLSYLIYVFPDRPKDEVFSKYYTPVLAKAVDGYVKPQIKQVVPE

With `NC(=O)CC[C@H](NC(=O)[C@@H]1CC[C@@H]2CCN(C(=O)CCCCCC#Cc3cccc4c3CN(C3CCC(=O)NC3=O)C4=O)C[C@H](NC(=O)c3cc4cc(C(F)(F)P(=O)(O)O)ccc4[nH]3)C(=O)N21)C(=O)NC(c1ccccc1)c1ccccc1` (stereo partly drawn) [SD-36, ((2-(((5S,8S,10aR)-8-(((S)-5-amino-1-(benzhydrylamino)-1,5-dioxopentan-2-yl)carbamoyl)-3-(8-(2-(2,6-dioxopiperidin-3-yl)-1-oxoisoindolin-4-yl)oct-7-ynoyl)-6-oxodecahydropyrrolo[1,2-a][1,5]diazocin-5-yl)carbamoyl)-1H-indol-5-yl)difluoromethyl)phosphonic acid] the cell cycle effect [1] was “profound G1 arrest”, the “expression of a set of STAT3 target genes” value (STAT3 target genes [2]) was “significantly down-regulated” and the “drug exposure in plasma, tumor tissues and several organs” value [3] was “good drug exposure”. For the same molecule, the Kd (STAT5A) was ~5 µM, the “genes down-regulated by ≥2-fold (p≤0.05)” value (MOLM-16 cells; MOLM-16, 1 μM, 8 hr) was 125 genes and the “genes up-regulated by ≥2-fold (p≤0.05)” value (MOLM-16 cells; MOLM-16, 1 μM, 8 hr) was 34 genes. The “genes down-regulated ≥2-fold (p≤0.05)” value (MOLM-16 cells; MOLM-16, 24 hr) was 301 genes, the “genes up- or down-regulated ≥2-fold (p≤0.05), total” value (MOLM-16 cells; MOLM-16, 24 hr) was 348 genes and the “genes up-regulated ≥2-fold (p≤0.05)” value (MOLM-16 cells; MOLM-16, 24 hr) was 47 genes. For the same molecule, the Kd (STAT2) was ~5 µM, the tumor growth (SUP-M2 tumor; 50 mg/kg three times per week) was “completely inhibited tumor growth” and the tumor response (SUP-M2 tumor; 100 mg/kg three times per week, tumor free until day 30) was “Complete tumor regression”. The “tumors with complete tumor regression” value (SUP-M2 tumor; 100 mg/kg twice a week for 3 weeks, day 29) was 5 out of 7, the “effect on other STAT proteins in tumors” value [4] was “no significant effect on other STAT proteins” and the IC50 [5] was 10 nM. The “DNA binding activities of STAT1, STAT5A or STAT5B” value [6] was “no significant effect”, the “AML cell lines with strong growth-inhibitory activity” value ([7]; 9 AML cell lines) was 1 of 9 and the “lymphoma cell lines with potent activity” value ([7]; 9 lymphoma cell lines) was 5 of 9. For the same molecule, the STAT3 protein depleted (STAT3; DEL, 250 nM, 7 hr) was > 50%, the STAT3 protein depleted (STAT3; KI-JK, 250 nM, 7 hr) was > 50% and the “levels of activated pSTAT3 (Y705)” value (STAT3; MOLM-16, 0.25 μM) was “effectively reduced”. The STAT3 protein depleted (STAT3; MOLM-16, 250 nM, 4 hr) was > 90%, the “cellular STAT3 protein in SD-36 insensitive cell lines” value (STAT3; SD-36 insensitive cell lines) was “effectively depleted” and the STAT3 protein depleted (STAT3; SU-DHL-1, 250 nM, 7 hr) was > 50%. For the same molecule, the hook effect (STAT3; concentrations as high as 10 μM, all cell lines tested) was “not observed”, the “levels of STAT3 protein in PBMCs” value (STAT3; human PBMCs, 24 hr) was “potently and effectively reduced” and the “monomeric and dimeric STAT3 protein” value [8] was “completely depletes”. The “genes down-regulated by ≥2-fold (p≤0.05)” value (SU-DHL-1) was 701 genes, the “genes up-regulated by ≥2-fold (p≤0.05)” value (SU-DHL-1) was 726 genes and the “persistence of regression after cessation of treatment” value (MOLM-16 tumors; [12]) was “at least 2 weeks”. The tumor response (MOLM-16 tumors; [12]) was “complete tumor regression”, the tumor growth (MOLM-16 tumors; 25 and 50 mg/kg weekly for 4 weeks) was “effectively inhibited tumor growth” and the “effect on complex I and II activity” value [9] was “did not have a substantial effect”. For the same molecule, the “mitochondrial STAT3” value [9] was “effectively depleted”, the “expression of a set of STAT3 target genes in tumors” value (STAT3 target genes [10]) was “significantly down-regulated” and the IC50 (MOLM-16) was 35 nM. The proteome-wide selectivity [11] was “STAT3 was the only protein whose level was significantly decreased by ≥2-fold”.
